# Screening data: PubChem BioAssay, several laboratories
# In the library only some 2.3% were active in any assay of this set; here they are far more common.
# MT stabilize HCS: microtubule stabilization, imaging screen; HeLa tubulin immunostaining HCS, 24 h; share of cells brighter than vehicle mean+2SD; % tubulin-high responders, % at 10 µM; hit rate 0.83% among 200,000; AID 2205;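 active = plate Z-score above 3 for both tubulin-high and condensed-nucleus cell shares, with cell loss under 80%, at 10 µM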;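 also: anti alpha tubulin signal scored within the nucleus-defined area of each cell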
# Autophagy HCS: alters autophagy in cells; hit rate 0.98% among 190,000; calls only at 10 µM (by protocol); MEF GFP-LC3 puncta imaging; test concentration mostly 10 µM;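 active = percentage of spot-positive cells more than 3 SD above its plate mean, without a fluorescence outlier flag or 80% toxicity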;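 also: spot-positive cell cutoff set from DMSO-treated cells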
# Insulin prom up: MIN6 insulin promoter up-regulation; z-score at 5 µM; AID 1625; MIN6 insulin promoter-GFP reporter, high-content imaging; hits give high values; hit rate 0.3% among 190,000;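 active = z-score above 3 at 5 µM with at least 500 cells counted in the well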
# Dynein cargo inh: dynein cargo transport inhibition. 3617.4 mouse cells, GR-EGFP nuclear translocation imaging; test concentration mostly 20 µM; stimulated with dexamethasone, 1 µM; hits give low values. hit rate 0.47% among 220,000. z-score, hits read low;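 active = plate z-score of nuclear minus cytoplasmic receptor signal below a set negative limit, without overly bright fluorescence or cell loss, cut at about -3.5 in these data, passing the limit was not always enough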;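 also: z-score of nuclear minus cytoplasmic ring GR-EGFP intensity difference per well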
#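 Buffer or medium: tet-free, stripped-serum medium; Also added: dexamethasone, 1.0 µM final; Technique: high-content fluorescence imaging after fixation; Times: 48 h induction, 1 h compound, 30 min dex at 37 °C; Read-out: per-cell GR-EGFP intensity, nucleus versus surrounding cytoplasmic ring, well-averaged.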
# bCat nuc transl: alters nuclear translocation of beta-catenin in HeLa cells; AID 1665; nuclear translocation activity, % at 5 µM; hit rate 0.3% among 190,000; immunofluorescence imaging;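 active = nuclear translocation activity above 50% at 5 µM, with a well cell count of 50 or more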;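 also: per-cell ratio of nuclear to cytoplasmic median beta-catenin stain intensity; plate controls were DMSO negative control for no effect and GSK-3 inhibitor IX positive control for full effect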
#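 Read-out: Nuclear/cytoplasmic beta-catenin signal ratio, % activation | Assay system: Human HeLa cell line | Times: 24 h compound exposure at 37°C, 5% CO2 | Signal: Fluorescence imaging of beta-catenin antibody stain plus DAPI | Dosing: 5 µM primary, 0.02–20 µM confirmation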
# Numbers without * were called inactive; i = inactive; x = no result given; + = active, no number.
SMILES,MT stabilize HCS,Autophagy HCS,Insulin prom up,Dynein cargo inh,bCat nuc transl
CCS(=O)(=O)c1ccc(O)c(NC(=O)CC2(CC(=O)O)CCCC2)c1,x,x,x,-0.033,-1
Cc1ccc(C(=O)Nc2oc(-c3ccccc3)cc2C#N)cc1,1,i,0.34,-0.78,3
O=C(c1ccco1)N1CCN(C(=O)N2c3ccccc3Sc3ccccc32)CC1,14*,+,-3.2,-0.81,35
COc1ccc(Nc2ccc3c(c2)=NC2(CCCCC2)[N+]=3[O-])cc1,24,+,-2.4,-2.9,5
Cc1ccc(N/C=C/C(=O)c2sc(-c3ccccc3)nc2C)cc1,51*,i,-0.14,0.63,1
COc1ccc(C2=Nn3c(nnc3-c3ccccn3)SC2)cc1,52*,i,0.04,-0.12,-1
CCCCc1ccc(NC=C2C(=O)OC3(CCCCC3)OC2=O)cc1,2,i,-0.27,0.77,-2
CCOC(=O)C1=C(C)N=c2s/c(=C\c3ccc(OC(C)=O)cc3)c(=O)n2C1/C=C/c1ccccc1 (centres undefined),3,i,0.07,2.6,-2
Cc1ccccc1OCC(O)Cn1c(=N)n(CCN2CCOCC2)c2ccccc21 (centres undefined),5,i,0.34,2.1,-4
COC1CCN(Cc2cn(Cc3ccccc3)nc2-c2cc3ccccc3o2)CC1,3,+,-0.19,0.75,0
COc1ccc(CCNc2nc3ccccc3n3nnnc23)cc1OC,8,i,-0.7,0.39,x
Nc1nc(-c2ccccc2)cc(-c2ccccc2O)n1,2,i,0.08,1,-12
CCCOC(=O)/C(=C\c1ccc([N+](=O)[O-])o1)NC(=O)c1ccccc1,3,+,-0.15,-0.97,-3
Cc1ccc(-c2nn(CC(=O)N3CCOCC3)c(=O)c3ccccc23)cc1S(=O)(=O)N(C)C,x,x,-0.12,0.64,1
Cc1nc(Cl)c2c(n1)NC(=O)CO2,x,x,0.16,0.17,1
COc1ccc(NC(=O)c2nc[nH]c2C(=O)N[C@@H](C)c2ccccc2)cc1,x,x,-0.68,-0.27,0
CCCCN1CC(O)=C(c2nc(-c3ccc(Cl)cc3)cs2)C1=N,2,+,-0.88,-0.48,x
COc1ccc(-c2cc(C(=O)N3CCN(c4ccccc4)CC3)c3ccccc3n2)cc1,17*,i,0.26,-0.82,113*
CN1/C(=C\C=C(/C#N)C(=O)Nc2ccc(Cl)cc2)C(C)(C)c2ccccc21,2,+,x,-0.099,0
CCN(Cc1cc2ccccc2[nH]c1=O)C(=O)C1CCCCC1,2,i,0.5,0.85,1
CCc1ccc(N2C(=O)CN(Cc3sccc3C)C2=S)cc1,2,i,-0.7,-0.22,-2
COc1ccccc1C1CC(=O)Nc2cc3c(cc21)OCCO3 (centres undefined),13,+,-1,1.1,-3
CN(N)c1nc(-c2ccccc2)nnc1C(F)(F)F,3,i,-1,0.48,3
Cn1ncc(N=Cc2c(O)ccc3ccccc23)c1C(=O)Nc1cccc(Cl)c1,15*,+,2.3,-0.06,9
CCc1ccc(CCC(=O)Nc2ncc(Cc3ccccc3Cl)s2)o1,12*,i,0.04,0.21,150*
SMILES,MT stabilize HCS,Autophagy HCS,Insulin prom up,Dynein cargo inh,bCat nuc transl
COc1cc(NC(=S)NC(=O)c2ccco2)ccc1NC(=O)C(C)C,6,i,0.36,-1.2,0
CSc1ccccc1C(=O)N1CCOCC1,2,i,x,-0.61,0
CCN(CC)C(=O)c1sc2nc(-c3cccs3)cc(-c3ccc(Cl)cc3)c2c1N,2,+,2,0.94,1
CCNC(=O)COC(=O)c1cc(C)n(-c2ccccc2)c1C,2,i,-0.72,0.086,-3
COc1ccc2cc3cc(C(=O)NCc4ccccn4)oc3nc2c1,3,i,3.3*,-0.58,1
Cc1oc(S(=O)(=O)N2CCCCC2)cc1NC(=O)Nc1ccc(F)cc1,x,x,0.31,0.48,0
Cc1nn(-c2ccccc2)c2sc(C(=O)NC3CC3)cc12,4,i,0.05,0.29,1
CC(C)(C)c1ccc(C(=O)CC(=O)c2cc(Cl)ccc2O)cc1,1,i,-0.93,-0.43,1
